Test results as given in ChEMBL document CHEMBL2146359, “HCV NS5A replication complex inhibitors. Part 2: investigation of stilbene prolinamides” (Bioorg Med Chem Lett, 2012).
Values after ≈ are worked out from the molar mass of the structure shown.

What was measured:
[1] = Cmax in rat at 1.8 mg/kg, po and iv; format: ADME, organism-based; design: dose 1.8 mg/kg, route oral; conditions: in vivo
Rattus norvegicus [2] = experiment: Volume of distribution at steady state in rat at 1.8 mg/kg, po and iv; format: ADME, organism-based; design: dose 1.8 mg/kg, route oral; conditions: in vivo
[3] = AUC in rat at 1.8 mg/kg, po; format: ADME, organism-based; design: dose 1.8 mg/kg, route oral; conditions: plasma
[4] = Oral bioavailability in rat at 1.8 mg/kg; format: ADME, organism-based; conditions: in vivo
[5] = Half life in rat at 1.8 mg/kg, po and iv; format: ADME, organism-based; design: dose 1.8 mg/kg, route oral; conditions: in vivo
[6] = Metabolic stability in rat liver microsomes assessed as compound remaining after 10 mins; format: ADME, Microsome; conditions: read-out: Stability
[7] = Solubility of the compound; format: physicochemical
[8] = test system: Bovine viral diarrhea virus 1; experiment: Antiviral activity against BVDV1; format: functional, organism-based; conditions: Bovine viral diarrhea virus isolates and strains
Hepatitis C virus = experiment: Antiviral activity against HCV genotype 1b infected in human Huh7 cells assessed as inhibition of viral replication by FRET assay; format: functional, organism-based, Hepacivirus hominis; conditions: Huh-7
Procedure, shortened: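 Replicon potency values are the means of at least two experiments.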

[9] = AUC in rat at 1.8 mg/kg, iv; format: ADME, organism-based; design: dose 1.8 mg/kg, route intravenous; conditions: plasma
[10] = Cytotoxicity against human HuH7 cells after 72 hrs by Alamar Blue assay; format: cell-based; conditions: Huh-7 cells
[11] = Half life in rat at 2.5 mg/kg, po and iv; format: ADME, organism-based; design: dose 2.5 mg/kg, route oral; conditions: in vivo
Rattus norvegicus [12] = experiment: AUC in rat at 2.5 mg/kg, iv; format: ADME, organism-based, Plasma; design: dose 2.5 mg/kg, route intravenous; conditions: in vivo
[13] = Permeability across human Caco2 cells; format: ADME, cell-based; conditions: Caco-2, read-out: permeability
Rattus norvegicus [14] = experiment: Volume of distribution at steady state in rat at 2.5 mg/kg, po and iv; format: ADME, organism-based; design: dose 2.5 mg/kg, route oral; conditions: in vivo
Rattus norvegicus [15] = experiment: Volume of distribution at steady state in rat at 1.6 mg/kg, po and iv; format: ADME, organism-based; design: dose 1.6 mg/kg, route oral; conditions: in vivo
[16] = AUC in rat at 1.6 mg/kg, iv; format: ADME, organism-based; design: dose 1.6 mg/kg, route intravenous; conditions: plasma
[17] = Half life in rat at 1.6 mg/kg, po and iv; format: ADME, organism-based; design: dose 1.6 mg/kg, route oral; conditions: in vivo
[18] = AUC in rat at 2.8 mg/kg, po; format: ADME, organism-based; design: dose 2.8 mg/kg, route oral; conditions: plasma
[19] = Oral bioavailability in rat at 2.8 mg/kg; format: ADME, organism-based; conditions: in vivo
[20] = AUC in rat at 2.8 mg/kg, iv; format: ADME, organism-based; design: dose 2.8 mg/kg, route intravenous; conditions: plasma
[21] = Half life in rat at 2.8 mg/kg, po and iv; format: ADME, organism-based; design: dose 2.8 mg/kg, route oral; conditions: in vivo
Rattus norvegicus [22] = experiment: Volume of distribution at steady state in rat at 2.8 mg/kg, po and iv; format: ADME, organism-based; design: dose 2.8 mg/kg, route oral; conditions: in vivo
[23] = Cmax in rat at 2.8 mg/kg, po and iv; format: ADME, organism-based; design: dose 2.8 mg/kg, route oral; conditions: in vivo

Structure (SMILES) | remaining at 10 min [6] | EC50 [8] | EC50 (Hepatitis C virus) | CC50 at 72 h [10] | also measured
O=C(Nc1ccc(/C=C/c2ccc(NC(=O)[C@@H]3CCCN3C(=O)OCc3ccccc3)cc2)cc1)[C@@H]1CCCN1C(=O)OCc1ccccc1 | 77% | > 10 µM | 0.00897 µM | > 10 µM | Cmax [1]: 4 ng/mL; Vdss (Rattus norvegicus [2]): 4.3 L/kg; AUC [3]: 37 ng·h/mL; bioavailability [4]: 2%; half-life [5]: 4.6 h; solubility [7]: < 1 µg/mL; AUC [9]: 1620 ng·h/mL
CC(=O)N1CCC[C@H]1C(=O)Nc1ccc(/C=C/c2ccc(NC(=O)[C@@H]3CCCN3C(=O)Cc3ccccc3)cc2)cc1 | 82% | > 10 µM | 0.0015 µM | > 10 µM | half-life [11]: 5.2 h; AUC (Rattus norvegicus [12]): 101535 ng·h/mL; Papp [13]: < 1.5 ×10⁻⁶ cm/s; Vdss (Rattus norvegicus [14]): 1.2 L/kg
O=C(Nc1ccc(/C=C/c2ccc(NC(=O)[C@@H]3C[C@@H](O)CN3C(=O)OCc3ccccc3)cc2)cc1)[C@@H]1C[C@@H](O)CN1C(=O)OCc1ccccc1 | 99% | > 10 µM | 0.0289 µM | > 10 µM | Vdss (Rattus norvegicus [15]): 1 L/kg; AUC [16]: 2450 ng·h/mL; half-life [17]: 6.4 h; Papp [13]: 3.5 ×10⁻⁶ cm/s
O=C(Nc1ccc(/C=C/c2ccc(NC(=O)[C@@H]3CCCN3C(=O)Cc3cccnc3)cc2)cc1)[C@@H]1CCCN1C(=O)Cc1cccnc1 | 88% | > 10 µM | 0.000784 µM | > 10 µM | Cmax [1]: 120 ng/mL; Vdss (Rattus norvegicus [2]): 2.9 L/kg; AUC [3]: 322 ng·h/mL; bioavailability [4]: 10%; half-life [5]: 9.3 h; solubility [7]: 53 µg/mL (≈ 82.5 µM); AUC [9]: 3080 ng·h/mL; Papp [13]: 1.6 ×10⁻⁶ cm/s
Cn1cnc(CC(=O)N2CCC[C@H]2C(=O)Nc2ccc(/C=C/c3ccc(NC(=O)[C@@H]4CCCN4C(=O)Cc4cn(C)cn4)cc3)cc2)c1 | – | > 10 µM | 0.0867 µM | > 10 µM | –
O=C(Nc1ccc(/C=C/c2ccc(NC(=O)[C@@H]3CCCN3C(=O)Cc3c[nH]cn3)cc2)cc1)[C@@H]1CCCN1C(=O)Cc1c[nH]cn1 | – | > 10 µM | 1 µM | > 10 µM | –
Cc1nc2sccn2c1C(=O)N1CCC[C@H]1C(=O)Nc1ccc(/C=C/c2ccc(NC(=O)[C@@H]3CCCN3C(=O)c3c(C)nc4sccn34)cc2)cc1 | – | > 10 µM | 0.0579 µM | > 10 µM | –
O=C(Nc1ccc(/C=C/c2ccc(NC(=O)[C@@H]3CCCN3C(=O)c3c[nH]c4ccccc34)cc2)cc1)[C@@H]1CCCN1C(=O)c1c[nH]c2ccccc12 | – | > 10 µM | 0.111 µM | > 10 µM | –
Cn1cc(C(=O)N2CCC[C@H]2C(=O)Nc2ccc(/C=C/c3ccc(NC(=O)[C@@H]4CCCN4C(=O)c4cn(C)c5ccccc45)cc3)cc2)c2ccccc21 | – | > 10 µM | 0.14 µM | > 10 µM | –
O=C(Nc1ccc(/C=C/c2ccc(NC(=O)[C@@H]3CCCN3C(=O)C3Cc4ccccc4O3)cc2)cc1)[C@@H]1CCCN1C(=O)C1Cc2ccccc2O1 (some centres undefined) | – | > 10 µM | 0.011 µM | > 10 µM | –
O=C(Nc1ccc(/C=C/c2ccc(NC(=O)[C@@H]3CCCN3C(=O)c3ccc4occc4c3)cc2)cc1)[C@@H]1CCCN1C(=O)c1ccc2occc2c1 | – | > 10 µM | 0.056 µM | > 10 µM | –
Cc1nc2ccccn2c1C(=O)N1CCC[C@H]1C(=O)Nc1ccc(/C=C/c2ccc(NC(=O)[C@@H]3CCCN3C(=O)c3c(C)nc4ccccn34)cc2)cc1 | – | > 10 µM | 0.0868 µM | > 10 µM | –
O=C(Nc1ccc(/C=C/c2ccc(NC(=O)[C@@H]3CCCN3C(=O)c3cccc4ccccc34)cc2)cc1)[C@@H]1CCCN1C(=O)c1cccc2ccccc12 | – | > 10 µM | 1.63 µM | > 10 µM | –
O=C(Nc1ccc(/C=C/c2ccc(NC(=O)[C@@H]3CCCN3C(=O)c3ccc4ccccc4c3)cc2)cc1)[C@@H]1CCCN1C(=O)c1ccc2ccccc2c1 | – | > 10 µM | 10 µM | > 10 µM | –
CCc1ccccc1C(=O)N1CCC[C@H]1C(=O)Nc1ccc(/C=C/c2ccc(NC(=O)[C@@H]3CCCN3C(=O)c3ccccc3CC)cc2)cc1 | – | > 10 µM | 1.13 µM | > 10 µM | –
O=C(Nc1ccc(/C=C/c2ccc(NC(=O)[C@@H]3CCCN3C(=O)CC3CC3)cc2)cc1)[C@@H]1CCCN1C(=O)CC1CC1 | 84% | > 10 µM | 0.062 µM | > 10 µM | AUC [18]: 11900 ng·h/mL; bioavailability [19]: 64%; AUC [20]: 18500 ng·h/mL; solubility [7]: 4.4 µg/mL (≈ 7.74 µM); half-life [21]: 4.9 h; Vdss (Rattus norvegicus [22]): 0.8 L/kg; Cmax [23]: 1500 ng/mL; Papp [13]: 0.4 ×10⁻⁶ cm/s
